Values after ≈ are worked out from the molar mass of the structure shown.
Experiments:
[1] = Cytotoxicity against human SH-SY5Y cells assessed as cell viability at 1 uM measured after 48 hrs by MTT assay relative to control; assay type: cell-based; details: read-out: Activity
[2] = molecular target: Nicotinamide phosphoribosyltransferase (Mus musculus, UniProt Q99KQ4); experiment: Inhibition of recombinant mouse wild-type NAMPT expressed in bacterial expression system using PRPP as substrate in presence of mouse NMNAT-3 measured for 1 hr by fluorescence assay
Chain of Nicotinamide phosphoribosyltransferase (Q99KQ4 whole entry): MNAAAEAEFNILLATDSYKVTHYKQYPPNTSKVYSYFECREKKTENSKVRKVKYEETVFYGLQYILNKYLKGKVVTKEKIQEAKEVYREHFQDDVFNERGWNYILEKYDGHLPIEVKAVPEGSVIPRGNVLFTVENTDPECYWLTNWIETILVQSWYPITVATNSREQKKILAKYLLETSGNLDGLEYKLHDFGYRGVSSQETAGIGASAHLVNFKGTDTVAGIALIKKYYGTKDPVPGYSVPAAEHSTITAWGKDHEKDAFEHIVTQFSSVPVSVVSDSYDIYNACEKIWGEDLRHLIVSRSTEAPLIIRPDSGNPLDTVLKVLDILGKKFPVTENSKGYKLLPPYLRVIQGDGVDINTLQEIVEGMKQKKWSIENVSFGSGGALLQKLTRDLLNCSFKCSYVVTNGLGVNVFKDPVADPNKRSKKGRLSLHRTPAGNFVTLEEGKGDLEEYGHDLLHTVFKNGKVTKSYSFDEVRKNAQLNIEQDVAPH
Method in brief: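 In vitro NAMPT enzymatic assay run as concentration-response curves, with IC50 derived from the curves. Mean ± SD of three independent experiments (n = 6).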

[3] = tested on: SH-SY5Y; experiment: Cytotoxicity against human SH-SY5Y cells measured after 48 hrs by MTT assay; assay type: cell-based
[4] = Kinetic aqueous solubility of the compound in 80:20 PBS/acetonitrile solution at 200 to 500 uM by HTS assay; assay type: physicochemical; details: read-out: Kinetic_solubility
[5] = tested on: SH-SY5Y; experiment: Cytotoxicity against human SH-SY5Y cells assessed as cell viability at 10 uM measured after 48 hrs by MTT assay relative to control; assay type: functional; details: read-out: Activity
[6] = Permeability across apical side to basolateral side in human Caco2 cells at 30 uM after 4 hrs by HPLC analysis; assay type: ADME, cell-based; details: caco-2, 4 h
Method in brief: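 Caco-2 monolayer used to measure apical-to-basal transfer, reported as % permeability and Papp. Terbutaline served as the positive control; n = 3.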

[7] = Toxicity in Crl:CD Sprague-Dawley rat retina at 100 mg/kg, ip administered once daily for 5 days by hematoxylin and eosin staining based microscopic analysis; assay type: organism-based; details: in vivo, 120 h
[8] = Toxicity in Crl:CD Sprague-Dawley rat heart assessed as increase in cardiomyocytes cytoplasmic vacuolation at 100 mg/kg, ip administered once daily for 5 days by hematoxylin and eosin staining based microscopic analysis; assay type: organism-based; details: in vivo, 120 h
[9] = Kinetic aqueous solubility of the compound in 80:20 PBS/acetonitrile solution at 200 uM by HTS assay; assay type: physicochemical; details: buffer
[10] = Toxicity in Crl:CD Sprague-Dawley rat heart assessed as hypereosinophilia at 100 mg/kg, ip administered once daily for 5 days by hematoxylin and eosin staining based microscopic analysis; assay type: organism-based; details: in vivo, 120 h
[11] = Toxicity in Crl:CD Sprague-Dawley rat heart assessed as interstitial expansion at 100 mg/kg, ip administered once daily for 5 days by hematoxylin and eosin staining based microscopic analysis; assay type: organism-based; details: in vivo, 120 h

Row | IC50 [2] [nM] | solubility kinetic [4] [µM] | SMILES | viability at 48 h, 1 µM [1] [%] | EC50 [3] [nM] | other results
1 | > 500 |  | O=C(NCCCCCCCn1cc(-c2ccc[n+]([O-])c2)nn1)c1ccccc1-c1ccccc1 | 103 |  | 
2 | 42.5 |  | O=C(NCCCCCCCn1cc(-c2cccnc2)nn1)c1ccccc1-c1c[nH]nn1 | 23.5 | 86.5 | 
3 | 38.5 |  | O=C(O)c1ccccc1-c1ccccc1C(=O)NCCCCCCCn1cc(-c2cccnc2)nn1 | 80.9 | > 500 | 
4 | 24.7 | 200 to 500 (≈ 114 to 285 µg/mL) | CC(C)N1CCN(Cc2cn(-c3ccccc3C(=O)NCCCCCCCn3cc(-c4cccnc4)nn3)nn2)CC1 | 80.2 | > 10000 | viability at 10 µM [5]: 64.1%
5 |  |  | CC(C)(C)NCC(O)c1cc(O)cc(O)c1 (stereo unspecified) [TERBUTALINE] |  |  | permeability [6]: 52.7%
6 |  |  | O=C(/C=C/c1cccnc1)NCCCCC1CCN(C(=O)c2ccccc2)CC1 [DAPORINAD] | 9.7 | 2.5 | Activity [7]: Non-Toxic; Activity [8]: Toxic; permeability [6]: 20.5%; Kinetic_solubility [9]: Soluble; Activity [10]: Toxic; Activity [11]: Non-Toxic
7 | 28.5 |  | O=C(NCCCCCCCn1cc(-c2cccnc2)nn1)c1ccccc1-c1cccnc1 | 15.1 | 36.5 | 
8 | 17.1 | 200 to 500 (≈ 106 to 264 µg/mL) | O=C(NCCCCCCCn1cc(-c2cccnc2)nn1)c1ccccc1-n1cc(CN2CCCCC2)nn1 | 15.9 | > 500 | 
9 | 42.4 | 200 to 500 (≈ 97.5 to 244 µg/mL) | CN(C)Cc1cn(-c2ccccc2C(=O)NCCCCCCCn2cc(-c3cccnc3)nn2)nn1 | 86.6 | 285 | 
10 | 87.9 |  | NC(=O)c1ccccc1-c1ccccc1C(=O)NCCCCCCCn1cc(-c2cccnc2)nn1 | 65.7 | 289 | 
